Molecules are shown by their SMILES. Activity calls are given as the source filed them. The calls are words filed in the database; no cut-off is given here. Bounds are passed on as bounds.

The values that follow come from ChEMBL document CHEMBL1147981, “Small molecule activators of SIRT1 as therapeutics for the treatment of type 2 diabetes” (Nature, 2007).

Assay [1] concerns the target T1, NAD-dependent protein deacetylase sirtuin-1 (Homo sapiens) (UniProt Q96EB6).
T1 sequence (whole entry): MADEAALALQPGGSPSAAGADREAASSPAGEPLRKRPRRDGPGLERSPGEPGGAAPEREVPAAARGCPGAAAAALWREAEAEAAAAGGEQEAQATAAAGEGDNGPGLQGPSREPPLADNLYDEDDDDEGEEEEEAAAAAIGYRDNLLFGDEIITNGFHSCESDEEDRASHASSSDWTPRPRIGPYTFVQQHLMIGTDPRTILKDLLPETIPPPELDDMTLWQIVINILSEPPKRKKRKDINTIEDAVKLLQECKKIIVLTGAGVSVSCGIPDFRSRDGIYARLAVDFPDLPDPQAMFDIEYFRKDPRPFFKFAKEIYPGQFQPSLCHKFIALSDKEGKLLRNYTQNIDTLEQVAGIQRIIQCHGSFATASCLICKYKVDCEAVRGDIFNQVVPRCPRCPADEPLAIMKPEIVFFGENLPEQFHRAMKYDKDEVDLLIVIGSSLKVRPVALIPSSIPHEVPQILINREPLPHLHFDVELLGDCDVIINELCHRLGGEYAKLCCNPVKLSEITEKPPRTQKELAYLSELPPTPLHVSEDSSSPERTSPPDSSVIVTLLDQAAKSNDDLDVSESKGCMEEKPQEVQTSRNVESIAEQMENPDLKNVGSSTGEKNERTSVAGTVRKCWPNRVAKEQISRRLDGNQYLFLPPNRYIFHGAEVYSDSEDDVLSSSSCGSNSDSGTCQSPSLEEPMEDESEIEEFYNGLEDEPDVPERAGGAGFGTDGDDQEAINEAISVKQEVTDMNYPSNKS
Briefly: Activation of human SIRT1 assessed as decrease in Km of enzyme for acetylated peptide substrate by mass spectrometry assay.

For assay [2], the target named is T1, NAD-dependent protein deacetylase sirtuin-1 (Homo sapiens). The assay can be described thus: (§1) Activation of human SIRT1 expressed in Escherichia coli BL21 by mass spectrometry assay.
For assay [3], the target named is T2, NAD-dependent protein deacetylase sirtuin-1 (Homo sapiens, UniProt Q96EB6).
T2 sequence (Q96EB6 whole entry): T1 sequence (whole entry)
The description is as §1.

Assay [4] has as its target T3, NAD-dependent protein deacetylase sirtuin-2 (Homo sapiens, UniProt Q8IXJ6).
T3 sequence (Q8IXJ6 whole entry): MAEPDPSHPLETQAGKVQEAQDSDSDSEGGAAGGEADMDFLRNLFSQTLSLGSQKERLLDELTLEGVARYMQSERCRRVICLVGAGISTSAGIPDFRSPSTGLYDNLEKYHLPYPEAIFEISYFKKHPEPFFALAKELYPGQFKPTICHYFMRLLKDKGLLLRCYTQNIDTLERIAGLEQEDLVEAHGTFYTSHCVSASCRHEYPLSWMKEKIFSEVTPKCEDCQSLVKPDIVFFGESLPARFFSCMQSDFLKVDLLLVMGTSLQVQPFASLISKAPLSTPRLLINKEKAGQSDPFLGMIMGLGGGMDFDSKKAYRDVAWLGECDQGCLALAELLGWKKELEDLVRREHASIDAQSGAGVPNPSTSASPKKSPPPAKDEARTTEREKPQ
The assay can be described thus: Activation of SIRT2 by mass spectrometry assay.

The target in assay [5] is T4, NAD-dependent protein deacetylase sirtuin-3, mitochondrial (Homo sapiens, UniProt Q9NTG7).
T4 sequence (Q9NTG7 whole entry): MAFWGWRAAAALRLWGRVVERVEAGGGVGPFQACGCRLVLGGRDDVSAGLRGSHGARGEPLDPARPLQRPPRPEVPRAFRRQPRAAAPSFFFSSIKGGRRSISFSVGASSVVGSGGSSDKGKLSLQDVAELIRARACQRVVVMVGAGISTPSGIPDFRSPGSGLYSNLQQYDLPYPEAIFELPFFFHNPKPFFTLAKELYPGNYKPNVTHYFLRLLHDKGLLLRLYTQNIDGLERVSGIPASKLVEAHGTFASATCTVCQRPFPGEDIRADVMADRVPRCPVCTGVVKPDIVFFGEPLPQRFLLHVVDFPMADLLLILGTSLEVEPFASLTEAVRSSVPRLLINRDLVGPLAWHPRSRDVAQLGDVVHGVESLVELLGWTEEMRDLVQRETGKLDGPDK
Briefly: Activation of SIRT3 by mass spectrometry assay.

The target in assay [6] is T1, NAD-dependent protein deacetylase sirtuin-1 (Homo sapiens). The assay can be described thus: Activation of SIRT1 in human U2OS cells assessed as decrease in deacetylation level at 10 uM. It counts as cell-based. The gist of the method:
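U-2 OS cells seeded 1.5 × 10⁴/well; compounds in DMSO added after 24 h, then doxorubicin 1 μg/ml final to induce p53. Fixed, permeabilized, immunostained for Ac-Lys382-p53 and beta-tubulin, infrared scan; background-corrected acetyl signal normalized to tubulin, then to vehicle as % acetylated p53. Replicate plates co-treated with a SIRT1-specific inhibitor.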

The species entered for assay [7] is Mus musculus. The assay can be described thus: Reduction of insulin level in chow-fed C57BL/6 mouse. It counts as functional, organism-based.
Assay [8] has as its system Mus musculus. Briefly: Reduction of blood glucose level in diabetic Lep ob/ob mouse model at 1000 mg/kg, po after 3 weeks. It counts as functional, organism-based. More on the design: dose 1000 mg/kg. The gist of the method: (§2)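 ob/ob mice received at 6 weeks, kept on 60%-fat diet from at least one week before study; ~40-45 g; grouped by body weight and glucose; once-daily oral gavage in 2% HPMC + 0.2% DOSS. One-way ANOVA with Dunnett's test vs control, p<0.05.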

Assay [9] relates to Mus musculus. Briefly: Reduction of blood glucose level in DIO C57BL/6 mouse model at 500 mg/kg, po after 4 weeks. It counts as functional, organism-based. More on the design: dose 500 mg/kg. The gist of the method:
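Male C57BL/6 mice, started at nine weeks, fed 60%-fat diet until mean weight ~40 g; 6-10 per group; once-daily oral gavage in 2% HPMC + 0.2% DOSS. Fed glucose at 2, 4, 6, 8, 10 weeks; IPGTT after 5 weeks; ITT after 10 weeks. One-way ANOVA with Dunnett's test vs control, p<0.05.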

Assay [10] concerns Mus musculus. Briefly: Effect on body weight in diabetic Lep ob/ob mouse model at 1000 mg/kg, po. It counts as functional, organism-based. More on the design: dose 1000 mg/kg. The gist of the method: as §2
The target of assay [11] is T1, NAD-dependent protein deacetylase sirtuin-1 (Homo sapiens). Briefly: Activation of human SIRT1-D (219-664) construct by mass spectrometry assay relative to control.
Assay [12] shares this target. Briefly: Activation of human SIRT1-F (230-664) construct by mass spectrometry assay relative to control.
Assay [13] has the same target. Briefly: Activation of human SIRT1-G (235-664) construct by mass spectrometry assay relative to control.
Assay [14] shares this target. The assay can be described thus: Activation of human SIRT1-H (240-664) construct by mass spectrometry assay relative to control.
Assay [15] shares this target. The assay can be described thus: Activation of SIRT1 in human U2OS cells assessed as decrease in p53 deacetylation level at 100 uM. It counts as cell-based. The gist of the method: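 U-2 OS cells plated at 1.5 X 10⁴ cells/well; compounds (DMSO) added after 24 h, then doxorubicin (1 μg/ml final) to induce p53. Replicate plates were co-treated with a SIRT1-specific inhibitor. Cells were fixed, permeabilized and immunostained for Ac-Lys382-p53 and beta-tubulin, with infrared scanning. Signals were background-corrected, normalized to tubulin, then to vehicle (% acetylated p53).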

Assay [16] shares this target. Briefly: Activation of human SIRT1-A (156-664) construct by mass spectrometry assay relative to control.
The target is the same in assay [17]. Briefly: Activation of human SIRT1-B (172-664) construct by mass spectrometry assay relative to control.
Assay [18] shares this target. The assay can be described thus: Activation of human SIRT1-C construct by mass spectrometry assay relative to control.
The target is the same in assay [19]. The assay can be described thus: Activation of human SIRT1-E (225-664) construct by mass spectrometry assay relative to control.

Consider `O=C(Nc1ccccc1-c1cn2c(CN3CC[C@@H](O)C3)csc2n1)c1ccc2ccccc2c1`, for which the result in assay [1] and in assay [6] was Active. In addition, the Activity in assay [2] is 296%. In addition, the EC50 in [3] was 0.36 µM; in [4] it was over 300 µM; in assay [5] it was over 300 µM.
With `Oc1ccc(/C=C/c2cc(O)cc(O)c2)cc1` [RESVERATROL], the outcome in [7], in assay [8], in [9], in [1] and in assay [15] was Active. Moreover, in assay [10], the outcome was inactive. For the same compound, the Activity in assay [11] came to 1.3; in [12] it was 1.1; in assay [13], 1.2; in [14], 1.2; in [2], 201%; in assay [16], 1.8. Further, the Activity is 1.7 in assay [17], 1.9 in [18] and 1.3 in [19]. Besides, the EC50 in [4] and in [5] was over 300 µM in each case.
